Screening results deposited in PubChem BioAssay by Broad Institute.
FN deposit inh: inhibitors of fibronectin matrix deposition, primary screen, AH1F cells, Alexa488-fibronectin fluorescence, plate reader | AH1F fibroblasts, overnight | inhibition, % at 12.6 µM | 350,000 tested, 0.086% active | AID 743247, 2014;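 active means mean inhibition across replicates of 30% or more, regardless of how many single replicates reach that level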
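test system = AH1F fibroblasts assembling fluorescent fibronectin matrix | quantity = 10000 AH1F cells per well | buffer or medium = DMEM plus 2% serum, read in PBS | doses = single dose, pinned | incubation = 1 h cell attachment, overnight exposure to compound and label | detection = fluorescence at 485 nm excitation, 525 nm emission | read-out basis = inhibition from reduced deposited-fibronectin fluorescence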
GSIS activator: GLuc luminescence reporter in INS-1E cells, primary screen for activators of glucose-dependent secretion of insulin; INS-1E GLuc reporter insulin secretion, 2-3 h; 370,000 tested, 0.61% active; activation, % at 16.6 µM;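 active means lowest replicate activation of at least 40%, so every replicate reaches that level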
ERp5 inh: inhibitors of ERp5-driven insulin aggregation, primary screen, biochemical, turbidity, absorbance 650 nm, single point. Protein disulfide-isomerase A6 (Homo sapiens), Q15084. 90 min. inhibition, % at 9.99 µM. 350,000 tested, 0.05% active. AID 651711, 2012;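 active means mean replicate inhibition above about 25%, with every replicate also reaching it, limit read from the data, passing the limit was not always enough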
Target sequence (Q15084 whole entry, looked up): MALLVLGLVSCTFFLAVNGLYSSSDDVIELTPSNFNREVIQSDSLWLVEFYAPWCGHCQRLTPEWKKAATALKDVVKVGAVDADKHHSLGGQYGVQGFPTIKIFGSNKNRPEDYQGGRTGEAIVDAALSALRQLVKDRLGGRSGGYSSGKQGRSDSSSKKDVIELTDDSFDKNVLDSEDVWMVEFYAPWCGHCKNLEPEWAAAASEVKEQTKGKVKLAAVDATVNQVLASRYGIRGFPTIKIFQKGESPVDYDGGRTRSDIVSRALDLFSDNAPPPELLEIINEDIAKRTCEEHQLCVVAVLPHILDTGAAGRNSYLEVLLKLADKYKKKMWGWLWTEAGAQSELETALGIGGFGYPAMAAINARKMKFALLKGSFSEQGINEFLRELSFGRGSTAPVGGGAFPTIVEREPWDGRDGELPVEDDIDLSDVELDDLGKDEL
HIV Env fusion: inhibitors of HIV-1 Env-driven cell-cell fusion, primary screen, HeLa-JRFL effector, CEM21 target cells, luciferase; 360,000 tested, 1.1% active; AID 651610, 2012; inhibition, % at 12.3 µM;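 active means mean replicate inhibition score of at least 50 and every replicate individually at or above 50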
PDI turbidity: inhibitors of human PDI, primary screen, biochemical, turbidity, single point, plate reader. PDI insulin aggregation turbidity, A650, 90 min. inhibition, % at 10 µM. 350,000 tested, 0.052% active. AID 588391, 2011;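 active means mean inhibition across replicates of 30% or more, whatever share of single replicates reach that level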
Numbers stand for hits; n = inactive; x = no result given; [ ] = remark or other dose. Compounds with a hit are over-represented: about 1.4% of the library has one in this group of screens.

SMILES	FN deposit inh	GSIS activator	ERp5 inh	HIV Env fusion	PDI turbidity
CC(=O)Oc1ccc(Cl)cc1/C=C/c1ccc2ccccc2n1	x	52.7	x	x	n
CCCC#Cc1ccc([C@H]2[C@H](CO)N3C(=O)CN(C(=O)Nc4ccc(F)cc4)C[C@@H]23)cc1	x	n	n	x	x
COc1cc2c3c([nH]c2cc1F)C(=O)NCC3	n	n	n	58.6	n
O=C(O)c1ccc(-n2nnnc2SCc2ccccc2Br)cc1	n	48.1	n	n	n
CC(C)(C)c1ccc(-n2ncc3c2CCCC3NC(=O)CN2CCCC2=O)cc1 (stereo not given)	n	n	n	68	n
COc1ccccc1NC(=O)N[C@@H]1C=C[C@H](CC(=O)NCc2ccc(Cl)c(Cl)c2)O[C@H]1CO	n	n	n	n	x
O=C(c1cccnc1)N(Cc1ccccc1)c1ccccc1	x	117.3	n	x	n
CCCCc1c(-c2ccccc2OC)ncn1C(C)c1ccccc1 (stereo not given)	n	91.8	n	76.3	x
CCN(C[C@H]1N[C@@](C)(C(=O)OC)[C@H]2C(=O)N(Cc3ccccc3)C(=O)[C@@H]12)C(=O)c1ccc(C(C)(C)C)cc1	n	n	n	69	n
CN(C)C(=O)C[C@@H]1C[C@H]2c3cc(NS(C)(=O)=O)ccc3O[C@H]2[C@H](CO)O1	n	n	n	n	x
Fc1cccc(/C=N/Nc2nncc3ccccc23)c1	n	n	n	n	n
c1cn2cc(-c3ccc(CN4CCOCC4)cc3)ccc2n1	n	55	n	n	n
OCCOCCn1c(CCNc2nc(-c3ccc(Cl)cc3)cs2)nc2cc(Cl)c(Cl)cc21	n	n	n	81	n
COC(=O)[C@@]1(Cc2ccc(F)cc2)[C@H]2c3cc(C(=O)N4CCCC4)n(CCc4ccccn4)c3C[C@H]2CN1C(=O)c1ccccc1	43.9	n	n	n	x
Cc1ccc(S(=O)(=O)NCc2ccccn2)c(C)c1C	n	n	n	n	n
O=C(/C=C/c1ccc2c(c1)OCO2)Nc1c(C(=O)O)[nH]c2ccccc12	n	n	n	x	n
COc1cc(OC)c2c3c(c(C4CCCCC4)nc2c1)CCC3	n	266	n	n	n
Cc1c(O)ccc2c(CN3CCN(C/C=C/c4ccccc4)CC3)cc(=O)oc12	n	n	n	n	43.5
C[C@H]1CN([C@@H](C)CO)C(=O)c2cccc(NC(=O)Nc3ccccc3)c2O[C@@H]1CN(C)C	n	n	n	n	x
COc1cc2c(c(OC)c1OC)[C@@]1(c3ccccc3)CCCC[C@H]1[C@@H]2NC(=O)C(F)(F)F	n	n	n	87	x
CCOc1cc(S(=O)(=O)NCc2ccccc2)c(OCC)cc1-n1cnnn1	n	n	n	n	n
COc1ccc(C)c2sc(N(CCCN(C)C)C(=O)c3ccc(S(=O)(=O)N4CCc5ccccc5C4)cc3)nc12	n	189	n	92	n
Cc1oc(-c2ccccc2F)nc1CN1CCC(C(=O)NCc2cccnc2)CC1	n	x	x	n	n
Cc1ccc(S(=O)(=O)N2CCC(=O)N(CCOC(=O)Nc3cccc(Cl)c3)CC2)cc1	n	n	n	92	n
CO[C@H]1CN(C)C(=O)c2ccc(NC(=O)C3CCC3)cc2OC[C@H](C)N(CC2CCCCC2)C[C@@H]1C	n	n	n	92[16.7 µM]	x
SMILES	FN deposit inh	GSIS activator	ERp5 inh	HIV Env fusion	PDI turbidity
CCOC(=O)Nc1cccc(OCC(=O)Nc2ccc3c(c2)CCC3)c1	n	44.9	n	x	n
Cc1cc(NC(=O)c2cc(-c3cccc(Cl)c3)on2)no1	x	125	x	n	n
CC1=C(C(=O)OCc2ccc3c(c2)OCO3)C(c2ccccc2)NC(=O)N1 (stereo not given)	n	n	x	107	n
COC(=O)c1sc(NC(=O)/C=C/c2ccc(C)cc2)nc1C	n	67	x	n	n
Cc1oc(-c2ccccc2F)nc1CN1CCC(C(=O)NCCC2=CCCCC2)CC1	n	x	x	90	n
[O-]/[N+](=C\c1ccc(F)cc1)c1ccccc1	n	58.1	x	n	n
C=CC[C@H](CC(=O)NCCO)C(=O)N[C@H](COC(=O)[C@@H](CC=C)Cc1ccc(F)cc1)Cc1ccccc1	n	n	n	59.1	n
N#Cc1c(-c2ccc(Br)cc2)cc(-c2cccnc2)nc1N	n	n	x	n	n
O=C(Nc1ccc(Cl)cn1)C1CCCN1S(=O)(=O)c1cccc2ccccc12 (stereo not given)	n	x	x	70.2	n
CCOC(=O)Cn1nnc(-c2cccc(OC)c2)n1	n	n	x	n	n
C[C@H]1CN([C@@H](C)CO)C(=O)c2cccc(NC(=O)C3CCOCC3)c2O[C@H]1CN(C)S(=O)(=O)c1ccccc1	x	n	n	x	x
CN(C)c1ccc(/C=C(\NC(=O)c2ccccc2)C(=O)NCCCN2CCOCC2)cc1	n	n	n	n	n
CO[C@@H]1CN(C)C(=O)c2ccc(NS(=O)(=O)c3ccccc3)cc2OC[C@@H](C)NC[C@@H]1C	n	n	n	x	x
O/N=C/c1cccc[n+]1CCCCCC[n+]1ccccc1/C=N/O	n	n	n	n	n
C=CC[C@H](CC(=O)NCCO)C(=O)N[C@@H](COC(=O)[C@@H](CC=C)Cc1ccc(F)cc1)Cc1ccccc1	n	n	n	79.5	n
Cc1noc(C)c1NC(=O)N[C@@H]1CC[C@@H](CCNC(=O)C2CCOCC2)O[C@H]1CO	x	n	n	n	x
CCCCC(=O)Nc1ccc(C(=O)NNC(=O)c2ccc(C)c(Br)c2)cc1	n	64	x	n	n
COc1ccc(C2CC(c3ccccc3)=NN2c2ccc(S(N)(=O)=O)cc2)cc1OC (stereo not given)	n	n	n	n	n
C[C@H](CO)N1C[C@H](C)[C@H](CN(C)S(=O)(=O)c2ccccc2)Oc2ccc(NC(=O)Nc3ccccc3)cc2CC1=O	x	n	n	80.3[16.7 µM]	x
C[C@H](CO)N1C[C@H](C)[C@H](CN(C)S(=O)(=O)c2ccccc2)Oc2ccc(NC(=O)Cc3ccccc3)cc2CC1=O	x	n	n	92.2[16.7 µM]	x
O=S(=O)(c1ccc2c(c1)OCCO2)N1CCC(c2nc3ccc(Cl)cc3[nH]2)CC1	n	n	x	55	n
COc1cccc(/C=C2\SC(=S)N(CCC(=O)NNC(=O)c3ccccc3OC)C2=O)c1	n	n	n	n	n
Cc1cccc([C@@H]2[C@@H]3C(=O)N(Cc4ccccc4)C(=O)[C@@H]3[C@]3(Cc4ccccc4)C(=O)N(c4ccc(C(F)(F)F)cc4)C(=O)N23)c1	x	n	n	63.8	n
O=C(Nc1cccc(S(=O)(=O)C(F)(F)F)c1)[C@H]1C[C@H](O)[C@@H](CO)O1	n	n	n	n	n
